Laboratory results from ChEMBL document CHEMBL1123930, “Structure-activity relationships among di- and tetramine disulfides related to benextramine” (1987).
Activity calls are given as the source filed them. The rule behind the calls is not given here.

Tests used:
Type in all cases: functional
Rattus norvegicus [1] = organism: Rattus norvegicus; assay: Irreversible inhibition against Norepinephrine (NE)-induced response in rat vas deferens with benextramine (BHC) as standard at a concentration of 10e-4 M
How it was run: (§1)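 Rat vas deferens tissues were held at 32 °C under 95% O2/5% CO2 at 0.50 g loading tension, with contractions recorded by force transducer. After 1 h equilibration and a medium change, antagonist was incubated for 30 min, then drained and washed out for 30 min. Cumulative NE concentration-response curves followed. The fall in maximal response, as percent of control, is reported as mean ± SEM of five experiments.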

Rattus norvegicus [2] = organism: Rattus norvegicus; assay: Irreversible inhibition against Norepinephrine (NE)-induced response in rat vas deferens with benextramine (BHC) as standard at a concentration of 2 x 10e-5 M; Inactive; how it was run: as §1
[3] = target: Adrenergic receptor alpha (Rattus norvegicus) (UniProt P15823+P23944+P43140+P22086+P19328+P22909); assay: Irreversible inhibition against Norepinephrine (NE)-induced response in rat vas deferens with benextramine (BHC) as standard at a concentration of 2 x 10e-5 M; how it was run: as §1
Rattus norvegicus [4] = organism: Rattus norvegicus; assay: Irreversible inhibition against Norepinephrine (NE)-induced response in rat vas deferens with benextramine (BHC) as standard at a concentration of 10e-4 M; Inactive; how it was run: as §1
Rattus norvegicus [5] = organism: Rattus norvegicus; assay: Irreversible inhibition against Norepinephrine (NE)-induced response in rat vas deferens with benextramine (BHC) as standard at a concentration of 6 x 10e-6 M; how it was run: as §1

Compound	inhibition [3] [%]	inhibition at 100 µM (Rattus norvegicus [1]) [%]	inhibition (Rattus norvegicus [2])	also measured
CN(CCCCCCN1CNc2ccccc2C1)CCSSCCN(C)CCCCCCN1CNc2ccccc2C1		6	inactive	
COc1cc(C(O)CNCCCCCCNCCSSCCNCCCCCCNCC(O)c2cc(OC)c(OC)c(OC)c2)cc(OC)c1OC (stereo not given)	98			
CC(C)(C)NCCSSCCNC(C)(C)C			inactive	inhibition (Rattus norvegicus [4]): inactive
c1ccc2c(c1)CCN(CCCCCCNCCSSCCNCCCCCCN1CCc3ccccc3C1)C2		66	inactive	
C1CCN(CCSSCCN2CCCCC2)CC1			inactive	inhibition (Rattus norvegicus [4]): inactive
c1ccc(CCNCCCCCCNCCSSCCNCCCCCCNCCc2ccccc2)cc1		32	inactive	
Nc1ccccc1C(=O)NCCCCCCNCCSSCCNCCCCCCNC(=O)c1ccccc1N		55	inactive	
Oc1ccc(C(O)CNCCCCCCNCCSSCCNCCCCCCNCC(O)c2ccc(O)c(O)c2)cc1O (stereo not given)	92			
COc1ccc(C(O)CNCCCCCCNCCSSCCNCCCCCCNCC(O)c2ccc(OC)c(OC)c2)cc1OC (stereo not given)	87			
c1ccc2c(CNCCCCCCNCCSSCCNCCCCCCNCc3c[nH]c4ccccc34)c[nH]c2c1		46	inactive	
CN(CCCCCCN1CCCC1)CCSSCCN(C)CCCCCCN1CCCC1	41			
COc1ccccc1CNCCCCCCOCCSSCCOCCCCCCNCc1ccccc1OC	36			
c1ccc(CNCCSSCCNCc2ccccc2)cc1	12	48		
OC(CNCCCCCCNCCSSCCNCCCCCCNCC(O)c1ccc2c(c1)OCO2)c1ccc2c(c1)OCO2 (stereo not given)	43			
c1ccc2c(c1)OC[C@@H](CNCCCCCCNCCSSCCNCCCCCCNC[C@@H]1COc3ccccc3O1)O2		68	inactive	
c1cc2c(cc1COCCCCCCNCCSSCCNCCCCCCOCc1ccc3c(c1)OCO3)OCO2		45	inactive	
c1ccc2c(c1)CN(CCCCCCNCCSSCCNCCCCCCN1COc3ccccc3C1)CO2		34	inactive	
CN(CCCCCCNCc1ccccc1N)CCSSCCN(C)CCCCCCNCc1ccccc1N		38	inactive	
CN(CCCCCCN1CCCCC1)CCSSCCN(C)CCCCCCN1CCCCC1	34			
c1ccc2c(c1)OCC(CNCCCCCCNCCSSCCNCCCCCCNCC1COc3ccccc3O1)O2 (stereo not given)		53	inactive	
c1ccc2c(c1)CN(CCCCCCNCCSSCCNCCCCCCN1CNc3ccccc3C1)CN2	89			
c1ccc2c(c1)OC[C@H](CNCCCCCCNCCSSCCNCCCCCCNC[C@H]1COc3ccccc3O1)O2		79	inactive	
CCN(CC)CCSSCCN(CC)CC			inactive	inhibition (Rattus norvegicus [4]): inactive
C(CCCN1CCCC1)CCNCCSSCCNCCCCCCN1CCCC1	98			
COc1ccc(C(O)CNCCCCCCNCCSSCCNCCCCCCNCC(O)c2ccc(OC)cc2)cc1 (stereo not given)	81			
COc1cccc(C(O)CNCCCCCCNCCSSCCNCCCCCCNCC(O)c2cccc(OC)c2)c1 (stereo not given)	91			
C(CCCN1CCCCC1)CCNCCSSCCNCCCCCCN1CCCCC1	100			inhibition at 6 µM (Rattus norvegicus [5]): 56%

Further lines, with some results ahead:

inhibition [3] [%]	Compound	inhibition at 100 µM (Rattus norvegicus [1]) [%]	inhibition (Rattus norvegicus [2])	also measured
79	Nc1ccccc1CNCCCCCCNCCSSCCNCCCCCCNCc1ccccc1N			
37	c1ccc2c(c1)CCN2CCCCCCNCCSSCCNCCCCCCN1CCc2ccccc21			
82	COc1ccccc1C(O)CNCCCCCCNCCSSCCNCCCCCCNCC(O)c1ccccc1OC (stereo not given)			
100	Cn1ccc(CNCCCCCCNCCSSCCNCCCCCCNCc2ccn(C)c2)c1			inhibition at 6 µM (Rattus norvegicus [5]): 54%
44	O=C(Cc1ccccc1)NCCCCCCNCCSSCCNCCCCCCNC(=O)Cc1ccccc1			
32	c1ccc(CNCCCCCCOCCSSCCOCCCCCCNCc2ccccc2)cc1			
57	NC(CCCCCNCCSSCCNCCCCCC(N)Cc1ccccc1)Cc1ccccc1 (stereo not given)			
13	OC(CNCCCCCCNCCSSCCNCCCCCCNCC(O)c1ccccc1)c1ccccc1 (stereo not given)	40		
60	c1ccc(COCCCCCCNCCSSCCNCCCCCCOCc2ccccc2)cc1			
70	c1csc(CNCCCCCCNCCSSCCNCCCCCCNCc2cccs2)c1			
100	COc1ccccc1CNCCCCCCNCCSSCCNCCCCCCNCc1ccccc1OC [BENEXTRAMINE]			inhibition at 6 µM (Rattus norvegicus [5]): 35%
58	COc1ccccc1COCCCCCCNCCSSCCNCCCCCCOCc1ccccc1OC			
100	c1coc(CNCCCCCCNCCSSCCNCCCCCCNCc2ccco2)c1			inhibition at 6 µM (Rattus norvegicus [5]): 79%
